From ChEMBL document CHEMBL1129606, “Synthesis and bioevaluation of delta 7-5-desaturase inhibitors, an enzyme late in the biosynthesis of the fungal sterol ergosterol” (J Med Chem, 1996) come the findings set out here.

This test concerns the target Delta(7)-sterol 5(6)-desaturase. In words: Inhibition of 5-Desaturase involved in ergosterol biosynthesis. Set-up: species or system Saccharomyces cerevisiae. In short, it runs like this:
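Microsomal Δ7-sterol 5-desaturase from aerobically grown S. cerevisiae (37 °C, YPD). Cells bead-disrupted in 0.1 M Tris-HCl pH 7.4, 94500g pellet, desalted on Sephadex G-50. Incubated with Tween 20, FeCl3, NADPH and [5α,6α-3H]-7,22(E)-ergostadien-3β-ol with varied inhibitor, all else held constant. Alkali quench, EtOAc extraction, aqueous 3H2O scintillation-counted. IC50 from inverse velocity vs inhibitor concentration; mean of ≥2 experiments.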
For `C[C@]12CC[C@H](O)C[C@]1(C=O)CC=C1CCC12` (some centres not stated), the IC50 (as a rule, the concentration that inhibits the measured activity by half) was found to be 116 µM.

On to `C[C@]12CC[C@H](O)C[C@]1(C(N)=O)CC=C1CCC12` (some centres not stated), for which the IC50 was determined as 114 µM.

For `C[C@]12CC[C@H](O)C[C@]1(O)CC=C1CCC12` (some centres not stated), the IC50 came to 148 µM.

Consider `C[C@]12CC[C@H](O)C[C@]1(S)CC=C1CCC12` (some centres not stated), for which the IC50 turned out to be 80 µM.

`C[C@]12CC[C@H](O)C[C@@H]1[C@@H](O)C=C1CCC12` (some centres not stated) yielded an IC50 of 47 µM.

`C[C@]12CC[C@H](O)C[C@]1(C#N)CC=C1CCC12` (some centres not stated) showed a concentration for half-maximal inhibition (IC50) of 131 µM.

`C[C@]12CC[C@H](O)[C@H]3O[C@]31CC=C1CCC12` (some centres not stated): inhibition was half-maximal at 66 µM (IC50).

`C[C@]12CC[C@H](O)C[C@]1(CO)CC=C1CCC12` (some centres not stated) had a concentration for half-maximal inhibition (IC50) of 112 µM.

In turn, `C[C@]12CC[C@H](O)C[C@]1(C(=O)O)CC=C1CCC12` (some centres not stated) returned a concentration for half-maximal inhibition (IC50) of 111 µM.

`C[C@]12CC[C@H](O)C[C@]1(/C=N/O)CC=C1CCC12` (some centres not stated) yielded a concentration for half-maximal inhibition (IC50) of 136 µM.

Compound `C[C@]12CC[C@H](O)C[C@]1(O)[C@H](O)C=C1CCC12` (some centres not stated) yielded an IC50 of 96 µM.

For `C[C@]12CC[C@H](O)C[C@]1(O)[C@@H](O)C=C1CCC12` (some centres not stated), inhibition was half-maximal at 149 µM (IC50).
